Assay results: ChEMBL document CHEMBL1123497, “Structure-activity studies of 4,6-disubstituted 2-(morpholinocarbonyl)furo[3,2-b]indole derivatives with analgesic and antiinflammatory activities” (1986)

What was measured:
Type in all cases: functional
Rattus norvegicus [1] = experiment: Antiinflammatory activity by Carrageenan edema assay in rats; set-up: concentration or dose not given beside the values; unit not given here
How it was run: (§1)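 Groups of six male Wistar rats (130–170 g) were dosed orally 60 min before a subplantar injection of 0.5% λ-carrageenin suspension (0.1 mL/rat) into the left hind paw. Foot volume was measured every 60 min for 360 min, and % swelling was compared with controls. ED50 and 95% confidence limits came from Litchfield–Wilcoxon. Screening used % edema inhibition at 100 mg/kg po.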

Mus musculus [2] = species: Mus musculus; experiment: Analgesic activity by acetic acid writhing assay in mice; set-up: concentration or dose not given beside the values
How it was run: (§2)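 Mice received drug orally 30 min before an ip injection of 0.7% acetic acid (10 mL/kg). Writhes were counted 10–20 min after injection, and % inhibition was taken against a control group. ED50 and 95% confidence limits came from the Litchfield–Wilcoxon method.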

Mus musculus [3] = species: Mus musculus; experiment: Inhibition of acetic acid induced writhing in mice.; how it was run: as §2
Rattus norvegicus [4] = experiment: Compound was evaluated for antiinflammatory activity in rats by carrageenan edema test; how it was run: as §1
Rattus norvegicus [5] = species: Rattus norvegicus; experiment: Compound was evaluated for analgesic activity in Randall-Selitto test in inflamed foot rats
How it was run: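 Groups of six male Wistar rats (90–110 g) received 20% yeast suspension (0.1 mL/rat) subplantar into the right hind paw, then oral drug 120 min later. Pain threshold was read every 60 min for 240 min. A rise of more than 50% over the control group counted as positive. ED50 and 95% confidence limits came from Litchfield–Wilcoxon.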

Rattus norvegicus [6] = species: Rattus norvegicus; experiment: Compound was evaluated for antipyretic activity in rats by yeast induced fever test
How it was run: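 Groups of six male Wistar rats (190–210 g) received 7.5% yeast suspension sc (10 mL/kg). Rats whose temperature rose by more than 1 °C were dosed orally 180 min later. Body temperature was recorded automatically every 60 min for 360 min, and % inhibition was compared with controls. ED50 and 95% confidence limits came from Litchfield–Wilcoxon.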

Rattus norvegicus [7] = species: Rattus norvegicus; experiment: Compound was evaluated for analgesic activity in Randall-Selitto test in normal foot rats
Mus musculus [8] = species: Mus musculus; experiment: Compound was evaluated for analgesic activity in Pressure test in mice
How it was run: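 Groups of 10 male ddY mice (19–24 g) were dosed orally, and pain threshold to pressure was measured every 30 min for 120 min. A postdrug threshold raised more than 50% over the predrug value counted as positive. ED50 and 95% confidence limits came from Litchfield–Wilcoxon.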

Rattus norvegicus [9] = species: Rattus norvegicus; experiment: Compound was evaluated for analgesic activity in Adjuvant-induced arthritic pain test in rats
How it was run: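 Groups of six male SD rats (160–200 g) received 0.5% Mycobacterium butyricum suspension (0.1 mL/rat) intradermally into the distal tail. After 15–18 days, rats that vocalized on gentle flexion were dosed orally, and the pain response was checked every 60 min for 300 min. Absence of response counted as positive. ED50 and 95% confidence limits came from Litchfield–Wilcoxon.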

Rattus norvegicus [10] = experiment: Compound was evaluated for antiinflammatory activity by Carrageenan edema assay in rats; how it was run: as §1
Mus musculus [11] = species: Mus musculus; experiment: Compound was evaluated for analgesic activity in Acetic acid writhing assay in mice; how it was run: as §2

CCCOC(=O)n1c2cc(OC)ccc2c2oc(C(=O)N3CCOCC3)cc21
Inhibition (Rattus norvegicus [1]): 1
Inhibition (Mus musculus [2]): 2%

CCOC(=O)n1c2cc(F)ccc2c2oc(C(=O)N3CCOCC3)cc21
Inhibition (Rattus norvegicus [1]): 1
Inhibition (Mus musculus [2]): 1%

CC(C)COC(=O)n1c2cc(Cl)ccc2c2oc(C(=O)N3CCOCC3)cc21
Inhibition (Rattus norvegicus [1]): 2
Inhibition (Mus musculus [2]): 2%

COC(=O)n1c2cc(O)ccc2c2oc(C(=O)N3CCOCC3)cc21
Inhibition (Rattus norvegicus [1]): 1
Inhibition (Mus musculus [2]): 1%

CCCCC(=O)n1c2cc(C(F)(F)F)ccc2c2oc(C(=O)N3CCOCC3)cc21
ED50 (Mus musculus [3]): 34.5 mg/kg
Inhibition (Rattus norvegicus [1]): 3
Inhibition (Mus musculus [2]): 3%

CCOC(=O)n1c2cc(OC)ccc2c2oc(C(=O)N3CCOCC3)cc21
Inhibition (Rattus norvegicus [1]): 1
Inhibition (Mus musculus [2]): 1%

CCOC(=O)n1c2cc(C)ccc2c2oc(C(=O)N3CCOCC3)cc21
Inhibition (Rattus norvegicus [1]): 3
Inhibition (Mus musculus [2]): 2%

CCOC(=O)n1c2cc(C(F)(F)F)ccc2c2oc(C(=O)N3CCOCC3)cc21
ED50 (Mus musculus [3]): 35.6 mg/kg
Inhibition (Rattus norvegicus [1]): 3
Inhibition (Mus musculus [2]): 3%

CCCCOC(=O)n1c2cc(Cl)ccc2c2oc(C(=O)N3CCOCC3)cc21
Inhibition (Rattus norvegicus [1]): 2
Inhibition (Mus musculus [2]): 3%

CC(C)CC(=O)n1c2cc(C(F)(F)F)ccc2c2oc(C(=O)N3CCOCC3)cc21
ED50 (Mus musculus [3]): 6 mg/kg
Inhibition (Rattus norvegicus [1]): 3
Inhibition (Mus musculus [2]): 3%

Cc1ccc2c3oc(C(=O)N4CCOCC4)cc3n(C(=O)OC(C)C)c2c1
ED50 (Mus musculus [3]): 26 mg/kg
Inhibition (Rattus norvegicus [1]): 3
Inhibition (Mus musculus [2]): 3%

CCCCCCCCn1c2cc(C(F)(F)F)ccc2c2oc(C(=O)N3CCOCC3)cc21
Inhibition (Rattus norvegicus [1]): 3

CCCCCCn1c2cc(C(F)(F)F)ccc2c2oc(C(=O)N3CCOCC3)cc21
ED50 (Mus musculus [3]): 7.7 mg/kg
Inhibition (Rattus norvegicus [1]): 3
Inhibition (Mus musculus [2]): 3%

CC(C)OC(=O)n1c2ccccc2c2oc(C(=O)N3CCOCC3)cc21
Inhibition (Rattus norvegicus [1]): 2
Inhibition (Mus musculus [2]): 2%

CCCCCCCn1c2cc(C(F)(F)F)ccc2c2oc(C(=O)N3CCOCC3)cc21
ED50 (Mus musculus [3]): 17.8 mg/kg
Inhibition (Rattus norvegicus [1]): 3
Inhibition (Mus musculus [2]): 3%

CCCCn1c2cc(C(F)(F)F)ccc2c2oc(C(=O)N3CCOCC3)cc21
ED50 (Mus musculus [3]): 29.5 mg/kg
Inhibition (Rattus norvegicus [1]): 3
Inhibition (Mus musculus [2]): 3%

CCCCOC(=O)n1c2ccccc2c2oc(C(=O)N3CCOCC3)cc21
Inhibition (Rattus norvegicus [1]): 1
Inhibition (Mus musculus [2]): 1%

O=C(Cn1c(=O)sc2ccc(Cl)cc21)N1CCN(CCO)CC1 [TIARAMIDE]
ED50 (Mus musculus [3]): 74 mg/kg
ED50 (Rattus norvegicus [4]): 119 mg/kg
ED50 (Rattus norvegicus [5]): 94.6 mg/kg
ED50 (Rattus norvegicus [6]): 171 mg/kg
ED50 (Rattus norvegicus [7]): > 160 mg/kg
ED50 (Mus musculus [8]): 116 mg/kg
ED50 (Rattus norvegicus [9]): 176 mg/kg

CCCCOC(=O)n1c2cc(OC)ccc2c2oc(C(=O)N3CCOCC3)cc21
Inhibition (Rattus norvegicus [1]): 1
Inhibition (Mus musculus [2]): 2%

CC(C)Cn1c2cc(C(F)(F)F)ccc2c2oc(C(=O)N3CCOCC3)cc21
Inhibition (Rattus norvegicus [1]): 3
Inhibition (Mus musculus [2]): 2%

COC(=O)n1c2cc(F)ccc2c2oc(C(=O)N3CCOCC3)cc21
Inhibition (Rattus norvegicus [1]): 1
Inhibition (Mus musculus [2]): 1%

COc1ccc2c3oc(C(=O)N4CCOCC4)cc3n(C(=O)OCC(C)C)c2c1
Inhibition (Rattus norvegicus [1]): 1
Inhibition (Mus musculus [2]): 3%

CCOC(=O)n1c2cc(Cl)ccc2c2oc(C(=O)N3CCOCC3)cc21
Inhibition (Rattus norvegicus [1]): 2
Inhibition (Mus musculus [2]): 1%

CC(C)C(=O)n1c2cc(C(F)(F)F)ccc2c2oc(C(=O)N3CCOCC3)cc21
ED50 (Mus musculus [3]): 7.3 mg/kg
Inhibition (Rattus norvegicus [1]): 3
Inhibition (Mus musculus [2]): 3%

CC(C)COC(=O)n1c2cc(F)ccc2c2oc(C(=O)N3CCOCC3)cc21
Inhibition (Rattus norvegicus [1]): 1
Inhibition (Mus musculus [2]): 2%

CC(C)CCn1c2cc(C(F)(F)F)ccc2c2oc(C(=O)N3CCOCC3)cc21
ED50 (Mus musculus [3]): 5.1 mg/kg
Inhibition (Rattus norvegicus [1]): 3
Inhibition (Mus musculus [2]): 3%

COC(=O)n1c2cc(C)ccc2c2oc(C(=O)N3CCOCC3)cc21
Inhibition (Rattus norvegicus [1]): 2
Inhibition (Mus musculus [2]): 1%

CC(C)CCCn1c2cc(C(F)(F)F)ccc2c2oc(C(=O)N3CCOCC3)cc21
ED50 (Mus musculus [3]): 6 mg/kg
Inhibition (Rattus norvegicus [1]): 3
Inhibition (Mus musculus [2]): 3%

CC(C)(C)C(=O)n1c2cc(C(F)(F)F)ccc2c2oc(C(=O)N3CCOCC3)cc21
Inhibition (Rattus norvegicus [1]): 1
Inhibition (Mus musculus [2]): 3%

COC(=O)n1c2cc(C(F)(F)F)ccc2c2oc(C(=O)N3CCOCC3)cc21
Inhibition (Rattus norvegicus [1]): 1
Inhibition (Mus musculus [2]): 1%

CC(C)COC(=O)n1c2cc(C(F)(F)F)ccc2c2oc(C(=O)N3CCOCC3)cc21
Inhibition (Rattus norvegicus [1]): 2
Inhibition (Mus musculus [2]): 2%

CCCOC(=O)n1c2cc(Cl)ccc2c2oc(C(=O)N3CCOCC3)cc21
Inhibition (Rattus norvegicus [1]): 2
Inhibition (Mus musculus [2]): 2%

CCCCOC(=O)n1c2cc(C)ccc2c2oc(C(=O)N3CCOCC3)cc21
Inhibition (Rattus norvegicus [1]): 1
Inhibition (Mus musculus [2]): 2%

CCCOC(=O)n1c2cc(C)ccc2c2oc(C(=O)N3CCOCC3)cc21
Inhibition (Rattus norvegicus [1]): 1
Inhibition (Mus musculus [2]): 2%

CCOC(=O)n1c2cc(O)ccc2c2oc(C(=O)N3CCOCC3)cc21
Inhibition (Rattus norvegicus [1]): 1
Inhibition (Mus musculus [2]): 2%

COC(=O)n1c2ccccc2c2oc(C(=O)N3CCOCC3)cc21
Inhibition (Rattus norvegicus [10]): 2%
Inhibition (Mus musculus [2]): 1%

CCCOC(=O)n1c2cc(C(F)(F)F)ccc2c2oc(C(=O)N3CCOCC3)cc21
ED50 (Mus musculus [3]): 34.6 mg/kg
Inhibition (Rattus norvegicus [1]): 3
Inhibition (Mus musculus [2]): 3%

CCOC(=O)n1c2ccccc2c2oc(C(=O)N3CCOCC3)cc21
Inhibition (Rattus norvegicus [1]): 1
Inhibition (Mus musculus [2]): 1%

Cc1ccc2c3oc(C(=O)N4CCOCC4)cc3n(C(=O)OCC(C)C)c2c1
Inhibition (Rattus norvegicus [1]): 2
Inhibition (Mus musculus [2]): 2%

CC(C)COC(=O)n1c2ccccc2c2oc(C(=O)N3CCOCC3)cc21
Inhibition (Rattus norvegicus [1]): 1
Inhibition (Mus musculus [2]): 1%

CC(C)OC(=O)n1c2cc(F)ccc2c2oc(C(=O)N3CCOCC3)cc21
Inhibition (Rattus norvegicus [1]): 1
Inhibition (Mus musculus [2]): 2%

CC(C)OC(=O)n1c2cc(C(F)(F)F)ccc2c2oc(C(=O)N3CCOCC3)cc21
ED50 (Mus musculus [3]): 4.7 mg/kg
Inhibition (Rattus norvegicus [1]): 3
Inhibition (Mus musculus [2]): 3%

COC(=O)n1c2cc(OC)ccc2c2oc(C(=O)N3CCOCC3)cc21
Inhibition (Rattus norvegicus [1]): 1
Inhibition (Mus musculus [2]): 1%

CCCCOC(=O)n1c2cc(C(F)(F)F)ccc2c2oc(C(=O)N3CCOCC3)cc21
ED50 (Mus musculus [3]): 21.4 mg/kg
Inhibition (Rattus norvegicus [1]): 3
Inhibition (Mus musculus [2]): 3%

CC(C)=CCn1c2cc(C(F)(F)F)ccc2c2oc(C(=O)N3CCOCC3)cc21
ED50 (Mus musculus [3]): 10.1 mg/kg
Inhibition (Rattus norvegicus [1]): 3
Inhibition (Mus musculus [2]): 3%

CC(C)OC(=O)n1c2cc(Cl)ccc2c2oc(C(=O)N3CCOCC3)cc21
ED50 (Mus musculus [3]): 21.4 mg/kg
Inhibition (Rattus norvegicus [1]): 3
Inhibition (Mus musculus [2]): 3%

CCCCC(CC)C(=O)n1c2cc(C(F)(F)F)ccc2c2oc(C(=O)N3CCOCC3)cc21 (stereo unspecified)
ED50 (Mus musculus [3]): 0.7 mg/kg
ED50 (Rattus norvegicus [4]): 5.4 mg/kg
ED50 (Mus musculus [11]): 0.7 mg/kg
Inhibition (Rattus norvegicus [1]): 3
ED50 (Rattus norvegicus [5]): 1.7 mg/kg
ED50 (Rattus norvegicus [6]): 0.059 mg/kg
ED50 (Rattus norvegicus [7]): 5.9 mg/kg
Inhibition (Mus musculus [2]): 3%
ED50 (Mus musculus [8]): 7 mg/kg
ED50 (Rattus norvegicus [9]): 1.7 mg/kg

CCCCCCCCC(=O)n1c2cc(C(F)(F)F)ccc2c2oc(C(=O)N3CCOCC3)cc21
Inhibition (Rattus norvegicus [1]): 2
Inhibition (Mus musculus [2]): 3%

CCCOC(=O)n1c2cc(F)ccc2c2oc(C(=O)N3CCOCC3)cc21
Inhibition (Rattus norvegicus [1]): 1
Inhibition (Mus musculus [2]): 2%

COC(=O)n1c2cc(Cl)ccc2c2oc(C(=O)N3CCOCC3)cc21
Inhibition (Rattus norvegicus [1]): 1
Inhibition (Mus musculus [2]): 1%

CCCCOC(=O)n1c2cc(F)ccc2c2oc(C(=O)N3CCOCC3)cc21
Inhibition (Rattus norvegicus [1]): 1
Inhibition (Mus musculus [2]): 2%

CCCCCn1c2cc(C(F)(F)F)ccc2c2oc(C(=O)N3CCOCC3)cc21
ED50 (Mus musculus [3]): 10.9 mg/kg
Inhibition (Rattus norvegicus [1]): 3
Inhibition (Mus musculus [2]): 3%

COc1ccc2c3oc(C(=O)N4CCOCC4)cc3n(C(=O)OC(C)C)c2c1
Inhibition (Rattus norvegicus [1]): 1
Inhibition (Mus musculus [2]): 2%

CCCOC(=O)n1c2ccccc2c2oc(C(=O)N3CCOCC3)cc21
Inhibition (Rattus norvegicus [1]): 1
Inhibition (Mus musculus [2]): 1%
